ChEMBL document CHEMBL4177542, “A New Combination of a Pleuromutilin Derivative and Doxycycline for Treatment of Multidrug-Resistant Acinetobacter baumannii” (J Med Chem, 2017)
≈ marks a conversion by molar mass, not a printed value.

Experiments:
[1] = system: Acinetobacter baumannii; assay: Synergistic antibacterial activity against Acinetobacter baumannii ATCC 19606 at 60:1 compound to doxycycline ratio after 48 hrs by resazurin dye based microdilution broth checkerboard method; assay type: functional; settings: ATCC 19606 = CIP 70.34 = JCM 6841, 48 h
Method in brief: (§1)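 Checkerboard broth microdilution of drug pairs in tryptic soy broth on mid-log cultures (OD 0.5), 48 h at 37 °C. Growth read by resazurin (pink growth, blue no growth). MBC is blue retained over 4 h, CFU plating where needed. ΣFIC = C_A/MIC_A + C_B/MIC_B, taken at the growth/no-growth interface wells; ΣFIC <0.5 counts as synergy.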

[2] = system: Acinetobacter baumannii; assay: Synergistic antibacterial activity against Acinetobacter baumannii ATCC 19606 at 35:1 compound to doxycycline ratio after 48 hrs by resazurin dye based microdilution broth checkerboard method; assay type: functional; settings: ATCC 19606 = CIP 70.34 = JCM 6841, 48 h
Method in brief: (§2)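 Microdilution broth checkerboard of the compound combined with doxycycline, using the resazurin broth method (48 h, 37 °C, blue = no growth). ΣFIC = C_A/MIC_A + C_B/MIC_B, taken at the growth–no growth interface wells; ΣFIC below 0.5 is scored as synergy. MBC for the fixed-ratio combinations read as the 4 h resazurin endpoint.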

[3] = system: Acinetobacter baumannii; assay: Synergistic antibacterial activity against multidrug-resistant Acinetobacter baumannii ATCC […] at 35:1 compound to doxycycline ratio after 48 hrs by resazurin dye based microdilution broth checkerboard method; assay type: functional; settings: ATCC BAA 18002, 48 h; method in brief: as §2
[4] = system: Acinetobacter baumannii; assay: Synergistic antibacterial activity against multidrug-resistant Acinetobacter baumannii ATCC […] at 2:1 compound to doxycycline ratio after 48 hrs by resazurin dye based microdilution broth checkerboard method; assay type: functional; settings: ATCC BAA 18002, 48 h; method in brief: as §2
[5] = system: Klebsiella pneumoniae; assay: Synergistic antibacterial activity against Klebsiella pneumoniae ATCC 8047 at 60:1 compound to doxycycline ratio after 48 hrs by resazurin dye based microdilution broth checkerboard method; assay type: functional; settings: ATCC 8047, 48 h; method in brief: as §1
[6] = system: Klebsiella pneumoniae; assay: Synergistic antibacterial activity against Klebsiella pneumoniae ATCC 8047 at 35:1 compound to doxycycline ratio after 48 hrs by resazurin dye based microdilution broth checkerboard method; assay type: functional; settings: ATCC 8047, 48 h; method in brief: as §1
[7] = system: Klebsiella pneumoniae; assay: Synergistic bactericidal activity against Klebsiella pneumoniae ATCC 8047 at 35:1 compound to doxycycline ratio after 48 hrs by resazurin dye based microdilution broth checkerboard method; assay type: functional; settings: ATCC 8047, 48 h, read-out: MBC99.9; method in brief: as §2
[8] = system: Escherichia coli; assay: Synergistic bactericidal activity against Escherichia coli ATCC 10798 at 35:1 compound to doxycycline ratio after 48 hrs by resazurin dye based microdilution broth checkerboard method; assay type: functional; settings: ATCC 10798, 48 h, read-out: MBC99.9; method in brief: as §1
[9] = system: Pseudomonas aeruginosa; assay: Synergistic antibacterial activity against Pseudomonas aeruginosa ATCC 27853 at 60:1 compound to doxycycline ratio after 48 hrs by resazurin dye based microdilution broth checkerboard method; assay type: functional; settings: ATCC 27853, 48 h; method in brief: as §1
[10] = system: Pseudomonas aeruginosa; assay: Synergistic bactericidal activity against Pseudomonas aeruginosa ATCC 27853 at 35:1 compound to doxycycline ratio after 48 hrs by resazurin dye based microdilution broth checkerboard method; assay type: functional; settings: ATCC 27853, 48 h, read-out: MBC99.9; method in brief: as §1
[11] = system: Pseudomonas aeruginosa; assay: Growth inhibition of Pseudomonas aeruginosa ATCC 27853 at 2:1 compound to doxycycline ratio after 48 hrs by resazurin dye based microdilution method; assay type: functional; settings: ATCC 27853, 48 h; method in brief: as §1
[12] = system: Pseudomonas aeruginosa; assay: Synergistic bactericidal activity against Pseudomonas aeruginosa ATCC 27853 at 2:1 compound to doxycycline ratio after 48 hrs by resazurin dye based microdilution broth checkerboard method; assay type: functional; settings: ATCC 27853, 48 h, read-out: MBC99.9; method in brief: as §1
[13] = system: Pseudomonas aeruginosa; assay: Growth inhibition of Pseudomonas aeruginosa ATCC 27853 after 48 hrs by resazurin dye based microdilution method; assay type: functional; settings: ATCC 27853, 48 h
Method in brief: (§3)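 Broth microdilution in tryptic soy broth. Mid-log cultures (OD600 0.5) treated with serial dilutions from a DMSO stock (1 mg per 100 μL) for 48 h at 37 °C. Resazurin (stock 0.02%) then added for 1 h at 37 °C. MIC is the lowest concentration staying blue; MBC is blue retained over 4 h (99.9% kill), with CFU plating when needed.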

[14] = system: Staphylococcus aureus; assay: Synergistic antibacterial activity against Staphylococcus aureus ATCC 25923 at 2:1 compound to doxycycline ratio after 48 hrs by resazurin dye based microdilution broth checkerboard method; assay type: functional; settings: ATCC 25923, 48 h; method in brief: as §1
[15] = system: Staphylococcus aureus; assay: Growth inhibition of Staphylococcus aureus ATCC 25923 after 48 hrs by resazurin dye based microdilution method; assay type: functional; settings: ATCC 25923, 48 h; method in brief: as §3
[16] = system: Mycobacterium tuberculosis; assay: Synergistic bactericidal activity against Mycobacterium tuberculosis H37Rv at 2:1 compound to doxycycline ratio after 48 hrs by resazurin dye based microdilution broth checkerboard method; assay type: functional; settings: read-out: MBC99.9
[17] = system: Acinetobacter baumannii; assay: Potentiation of doxycycline-induced antimicrobial activity against Acinetobacter baumannii ATCC 19606 at 0.20 ug/ml in presence of 0.05 ug/ml doxycycline by microdilution broth checkerboard method; assay type: functional, ATCC 19606 = CIP 70.34 = JCM 6841
Method in brief: (§4)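 A. baumannii ATCC 19606 in a broth microdilution checkerboard with doxycycline, 96 concentration combinations. ΣFIC = C_A/MIC_A + C_B/MIC_B, taken for wells at the growth/no-growth interface; ΣFIC <0.5 counts as synergy.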

[18] = system: Acinetobacter baumannii; assay: Potentiation of doxycycline-induced antimicrobial activity against Acinetobacter baumannii ATCC 19606 at 0.40 ug/ml in presence of 0.05 ug/ml doxycycline by microdilution broth checkerboard method; assay type: functional, ATCC 19606 = CIP 70.34 = JCM 6841; method in brief: as §4
[19] = Half life in Sprague-Dawley rat liver microsomes at 500 ng/ml by LC/MS analysis; assay type: ADME, microsome
Method in brief: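 Pooled Sprague-Dawley rat liver microsomes at 1 mg/mL protein in 100 mM phosphate, pH 7.4. Compound at 500 ng/mL final; verapamil as positive control. Pre-equilibrated 5 min at 37 °C, then 1 mM NADPH added. Triplicate samples at 0, 5, 10, 20, 30, 45 and 60 min, quenched in 4 volumes of cold methanol, analysed by LC-MS.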

[20] = Safety index, ratio of compound IC50 to valnemulin IC50 for African green monkey Vero cells; assay type: ADME, cell-based; settings: chlorocebus sabaeus, read-out: Ratio IC50
[21] = Protein binding in rat plasma at 500 to 5000 ng/ml after 4 hrs by LC/MS analysis; assay type: ADME, cell-free
Method in brief: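 Equilibrium dialysis (MWCO 6000–8000) of Sprague-Dawley rat plasma (lithium heparin) spiked at 500 and 5000 ng/mL, in duplicate, against isotonic phosphate buffer pH 7.4. 4 h at 37 °C, about 100 rpm. Methanol with internal standard, LC-MS. Free fraction = buffer/plasma concentration; reported as % bound. Verapamil as reference.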

[22] = system: Acinetobacter baumannii; assay: Synergistic antibacterial activity against Acinetobacter baumannii ATCC 19606 infected in C57BL/6 mouse assessed as survival rate at compound to doxycycline ratio of 35:1 at 60 mg/kg, ip administered as single dose measured for 5 days (reference value: <20%); assay type: functional; settings: ATCC 19606 = CIP 70.34 = JCM 6841, ip, 120 h
Method in brief: (§5)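 C57BL/6 mice (n = 5 per group; 4 untreated controls) infected intraperitoneally with A. baumannii ATCC19606 grown at 37 °C and collected by centrifugation, at a dose giving 75% death. Single intraperitoneal dose (2 to 60 mg/kg) given 1 h after infection. Mice monitored for 5 days, with death as the end point; survival rate recorded.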

[23] = system: Acinetobacter baumannii; assay: Antibacterial activity against Acinetobacter baumannii ATCC 19606 infected in C57BL/6 mouse assessed as survival rate at 20 mg/kg, ip administered as single dose measured for 5 days (reference value: <20%); assay type: functional; settings: ATCC 19606 = CIP 70.34 = JCM 6841, ip, 120 h; method in brief: as §5

## C=C[C@]1(C)C[C@@H](OC(=O)CSC(C)(C)CNC(=O)[C@H](N)C(C)C)[C@]2(C)[C@H](C)CC[C@]3(CC[C@@H](O)[C@H]32)[C@@H](C)[C@@H]1O
[1]
  MIC: 0.5 µg/mL
[2]
  MIC: 0.4 µg/mL
[3]
  MIC: 1.56 µg/mL
[4]
  MIC: 1.56 µg/mL
[5]
  MIC: 1.56 µg/mL
[6]
  MIC: 0.78 µg/mL
[7]
  MBC: 1.56 µg/mL
[8]
  MBC: 1.56 µg/mL
[9]
  MIC: 12.5 µg/mL
[10]
  MBC: 25 µg/mL
[11]
  MIC: 6.25 µg/mL
[12]
  MBC: 12.5 µg/mL
[13]
  MIC: > 25 µg/mL
[14]
  MIC: 12.5 µg/mL
[15]
  MIC: 12.5 µg/mL (≈ 22.1 µM)
[16]
  MBC: 6.25 µg/mL
[17]
  fractional inhibitory concentration index (FICI): 0.28
[18]
  fractional inhibitory concentration index (FICI): 0.31
[19]
  t1/2: > 1 h
[20]
  selectivity ratio: 2.85
[21]
  PPB: 76.9%
[22]
  survival at 60 mg/kg: 100%
[23]
  survival at 20 mg/kg: 100%
